Screens deposited in PubChem BioAssay by The Scripps Research Institute Molecular Screening Center.
Hits are enriched below; roughly 3.7% of the tested compounds scored in any of these assays.
core dimer inh – blocks dimerization of HCV core protein. inhibition, % at 5 µM. actives 0.33% (n = 300,000). TR-FRET GST/Flag-core106 dimerization, 1536-well;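 active = inhibition above the mean of all tested compounds plus 3 SD, set per screening campaign, cut at about 45% in these data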
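Assay system: tagged HCV core106 pair (GST and Flag); medium: KF-containing HEPES buffer, pH 7.45, DTT, CHAPS, BSA; also added: Eu donor and XL665 acceptor anti-tag antibodies; dosing: 5 µM single dose; timing: compound-protein-antibody incubation 4 h at 22.5 °C; signal: TR-FRET 671 and 617 nm emission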
TAAR1 ag – human TAAR1 agonism; actives 0.99% (n = 360,000); activation, % at 3 µM; CHO RD-HGA16 TAAR1, Fluo-8 calcium fluorescence; vehicle wells 0%, saturating PEA agonist 100%; Q96RJ0;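 active = activation above the mean activation of all test compounds in the run plus 3 SD, cut at about 38% in these data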
Target sequence (Q96RJ0 whole entry, looked up): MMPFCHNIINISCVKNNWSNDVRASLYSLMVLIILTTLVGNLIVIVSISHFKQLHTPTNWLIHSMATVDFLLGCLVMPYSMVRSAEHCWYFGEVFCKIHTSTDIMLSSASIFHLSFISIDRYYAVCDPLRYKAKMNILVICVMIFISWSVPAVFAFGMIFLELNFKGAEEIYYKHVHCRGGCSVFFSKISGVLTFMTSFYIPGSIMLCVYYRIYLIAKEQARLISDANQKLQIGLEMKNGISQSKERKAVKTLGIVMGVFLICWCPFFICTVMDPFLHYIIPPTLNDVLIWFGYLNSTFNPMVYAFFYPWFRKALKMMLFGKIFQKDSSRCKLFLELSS
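Benchmarks: low control DMSO, high control PEA (EC100); System: CHO RD-HGA16 cells carrying human TAAR1 plus Gα16; Detection: Fluo-8 fluorescence, 5 s baseline then 140 s kinetic read; Schedule: 17-24 h plating, Fluo-8 75 min 37 °C, 30 min RT; Read-out basis: % activation from peak over basal fluorescence ratio, DMSO-to-PEA scaled.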
rCAG binder – binds r(CAG) RNA repeats; r(CAG) RNA repeat, TO-PRO-1 dye displacement fluorescence; inhibition, % at 3 µM; actives 1.3% (n = 370,000); AID 651821;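 active = inhibition above the plate cutoff, the mean of all test compounds on that plate plus 3 SD, cut at about 35% in these data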;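 also: 0% = DMSO alone and 100% = 100 µM mitoxantrone as full dye displacement; higher means more dye released from RNA so lower well fluorescence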
TAAR1 antag – human TAAR1 antagonism; Q96RJ0; CHO RD-HGA16 TAAR1, Fluo-8 calcium fluorescence, antagonist; inhibition, % at 3 µM; actives 1.5% (n = 360,000);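 active = inhibition above a per-plate cutoff, the mean inhibition of test compounds on that plate plus 3 SD, cut at about 49% in these data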;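 also: 0% = DMSO plus EC80 beta-PEA response and 100% = DMSO alone without agonist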
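System: CHO RD-HGA16 cells bearing hTAAR1. Reagent: EC80 β-phenethylamine stimulus. Schedule: seeding 17-24 h prior, 75-min 37 °C, 30-min RT dye loading. Signal: Fluo-8 intracellular calcium dye fluorescence, real-time kinetic reads. Read-out: % inhibition from peak post-agonist over basal fluorescence ratio. Benchmarks: vehicle wells and EC80 agonist wells. Replicates: n of 1.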
HCV NS3 hel inh – inhibitors of Hepatitis C virus NS3 helicase; inhibition, % at 10.9 µM; actives 0.56% (n = 290,000); NS3 helicase DNA unwinding, Cy5 molecular beacon fluorescence;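 active = inhibition above the mean of all tested compounds plus 3 SD, set per campaign, cut at about 35% in these data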;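 also: 0% = DMSO wells and 100% = thioflavine S control wells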
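System: HCV NS3 helicase fragment; control set: DMSO and thioflavine S; technique: Cy5 fluorescence at 0 and 60 min, beacon hairpin quenching; reagent: beacon DNA duplex substrate plus ATP; replicates: singlicate; schedule: 1 h reaction at 25 °C, ATP-initiated; medium: MOPS buffer pH 6.5 with MgCl2, DTT, Tween20, BSA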
* marks the source's active call; other numbers are inactive results; · = no result shown.

SMILES	core dimer inh	TAAR1 ag	rCAG binder	TAAR1 antag	HCV NS3 hel inh
COc1ccc2nc(NNC(=O)COc3ccccc3)sc2c1	-1	1	2	6	5
CCC(C(=O)OCC(=O)C1(O)CCC2C3CCC4=CC(=O)CCC4(C)C3C(O)CC21C)C(C)C (stereo not drawn)	·	14	1	62*	·
O=C(NN1C(=O)/C(=C/C=C/c2ccccc2)SC1=S)c1ccncc1	49*	10	29	12	26
COc1ccc(C(=O)N/N=C/c2ccc(OC(=O)c3ccccc3)cc2)cc1	15	8	4	-9	0
C=CC[C@]1(O)C(=O)N(c2ccccc2)c2ccccc21	·	·	0	·	·
O=C(Nc1ccccc1)c1nc[nH]c1C(=O)NCCCCCCNC(=O)c1[nH]cnc1C(=O)Nc1ccccc1	·	5	12	2	·
CCCC(=O)NC1=C(Cl)C(=O)c2ccccc2C1=O	·	54*	1	52*	·
COc1cccc(-c2sc3ccccc3c2-c2ccc(OCCN(C)C)cc2)c1	·	26	-1	51*	·
COc1cccc(Nc2nc(C(N)Cc3ccc(Cl)cc3)cs2)n1 (stereo not drawn)	·	65*	18	55*	·
CN(C)S(=O)(=O)c1cccc(NC(=O)COC(=O)[C@H](Cc2ccccc2)NC(=O)c2ccco2)c1	·	14	3	55*	·
COC(=O)[C@@]1(Sc2ccc(C)cc2)CC(=O)N(c2ccc3c(ccn3C)c2)[C@@H]1c1ccccc1	·	3	9	55*	·
C[C@@H]1COc2cc(Br)ccc2S(=O)(=O)N1Cc1cn(Cc2ccc(Br)cc2)nn1	·	·	7	·	·
C[C@H](O)[C@@H]1C(=O)N2CCc3c([nH]c4c(-c5ccccc5)cccc34)[C@@H]2C[C@@H]1N(C)C(=O)OCc1ccccc1	·	4	8	12	·
CC(C)(C)c1ccc(-c2c(C#N)c(N)nc3c2CCCC3)s1	26	2	-1	-8	5
CCCCNC(=O)C1CCCN1C(=O)Nc1cc(Cl)cc(Cl)c1 (stereo not drawn)	·	·	3	·	·
CC(=O)Nc1cc(-c2ccccc2)cn2c(-c3cccc(C(C)=O)c3)cnc12	·	-1	9	49*	·
S=c1[nH]nc(-c2cc(-c3ccccc3)n[nH]2)n1/N=C/c1ccc(Cl)cc1	5	-2	23	-51	-2
COc1ccc(CCNC(=O)c2cc(C(=O)c3cc(C)ccc3O)cn(CCc3ccc(OC)cc3)c2=O)cc1	14	4	4	54*	-23
Cc1ccc(-n2c(SCC(=O)c3ccc(F)cc3)nnc2-c2cnccn2)cc1	·	·	2	·	·
COC(=O)c1c(-c2ccc(OC)cc2)c2c(c3c4cc(F)ccc4n(S(=O)(=O)c4ccc(C)cc4)c13)C(=O)N(C)C2	·	-1	15	-13	·
O=C(NCc1ccccc1C(F)(F)F)c1cccc2c1C(=O)c1ccc(N3CCOCC3)cc1S2(=O)=O	·	20	2	56*	·
COc1cc(CNCc2ccccn2)ccc1OCc1ccc(Cl)cc1Cl	-4	45*	-4	16	-87
Cc1ccc(CNC(=O)c2cccc3c2C(=O)c2ccc(N4CCCCC4)cc2S3(=O)=O)cc1	·	47*	-3	71*	·
COc1ccc(N2CCN(C(=O)c3cc4c(-c5cccc(OC)c5)nn(C)c4s3)CC2)cc1	4	5	12	8	0
CN(c1ccccc1)S(=O)(=O)c1cccc(C(=O)Nc2cccc(C(=O)NC3CC3)c2)c1	·	11	4	17	·
SMILES	core dimer inh	TAAR1 ag	rCAG binder	TAAR1 antag	HCV NS3 hel inh
Cc1ccc(-n2cc(-c3ccccc3)c3c(N4CCOCC4)ncnc32)cc1	·	6	1	54*	-3
CCOc1ccc(-c2cc(C(=O)Nc3ccc4c(c3)OCCO4)c3ccccc3n2)cc1	21	14	9	67*	8
CC(C)(C)OC(=O)N1CCC(CC2CC(c3ccccc3)=NO2)(C(=O)NCc2ccccc2)CC1 (stereo not drawn)	0	7	0	30	·
C=CCC[C@H](Cc1ccc(F)cc1)C(=O)OC[C@@H](Cc1c[nH]c2ccccc12)NC(=O)[C@H](CC=C)CC(=O)N(CCO)Cc1ccccc1	·	14	12	65*	·
O=[N+]([O-])c1cc([N+](=O)[O-])c2cc(-c3cccnc3)[nH]c2c1	14	19	15	49*	·
CCOC(=O)NCc1ccc(S(=O)(=O)Nc2ccc(C)cc2)cc1	3	44*	7	-1	1
COc1ccc(NC(=S)c2ccncc2)cc1	2	41*	3	3	3
COc1ccc2cc(-c3cccc4[nH]cc(C)c34)ccc2c1	·	·	9	·	·
O=[N+]([O-])c1ccc(N2CCN(Cc3ccccc3)CC2)c2c1no[n+]2[O-]	·	13	1	63*	·
COc1ccc(-c2cc(-c3ccc(OC)cc3)c(C#N)c(SC)n2)cc1	75*	3	1	2	2
O=c1c2cc3cc(Cl)ccc3nc2ncn1Cc1ccc(Oc2ccccc2)cc1	·	·	8	·	·
O=C(CN(CCc1ccccc1)S(=O)(=O)c1ccccc1)N1CCOCC1	·	·	2	·	·
N#Cc1c(C(F)(F)F)cc(-c2ccc(Cl)cc2)[nH]c1=O	8	12	37*	10	11
O=C(CSc1nnc(-c2ccccn2)n1-c1ccccc1)c1ccc(F)cc1	·	·	2	·	·
O=C(/C=C/c1cccs1)c1ccc(NC(=O)c2cccc(Br)c2)cc1	-5	7	26	55*	4
CCc1cccc(C)c1NC(=O)CSc1nc2ccc(N3C(=O)c4ccccc4C3=O)cc2s1	47*	3	3	-13	-6
CCOc1ccc(S(=O)(=O)Nc2ccc(C(=O)N3CC(C)OC(C)C3)cc2)cc1 (stereo not drawn)	-1	57*	-7	26	·
CCOc1ccc(NC(=O)C2CC(=O)N3CCCN=C3S2)cc1 (stereo not drawn)	50*	1	17	2	6
CCCCNC(=O)C[C@H]1C[C@@]2(C(=O)OC)C(=C[C@H](COCc3ccccc3)O[C@@H]2C)N(CCC2=CCCCC2)C1=O	·	-2	3	-22	·
CC(C)c1ccc(COc2ccc(C(=O)N3CCOCC3)cc2)cc1	10	2	-4	-5	2
COc1ccc(CC(N)c2csc(NC(=O)NCCc3ccccc3)n2)cc1 (stereo not drawn)	·	38*	15	44	·
O=C(Nc1nc2cc3c(cc2s1)OCCO3)c1cccc(N2C(=O)CCC2=O)c1	-4	9	0	38	-17
COC(=O)[C@H](CC(C)C)N(Cc1cn(CC2CCCCC2)nn1)S(=O)(=O)c1ccc(F)cc1Br	·	·	4	·	·
CN1OC[C@@H]2CN(C(=O)c3ccc(C#N)cc3)[C@H](c3cccc(Br)c3)C[C@@H]21	·	1	2	-19	·
CCN(CC)C(=O)CC[C@H]1CC[C@]2(CCCN(Cc3cccc4ccccc34)C2)O1	·	·	-2	·	·
CC(=O)NCCOc1cccc2ccccc12	2	4	-2	-3	6
N#CC1=C2SCN(c3ccccc3)CN2C(=O)CC1c1cccs1 (stereo not drawn)	35	4	28	5	23
